In brackets after ≈: the same amount, converted by molar mass. Activity calls are given as the source filed them. The calls are words filed in the database; no cut-off is given here.
Columns and labels:
PANC-1 [1] = assay: Anticlonogenic activity against human PANC1 cells after 2 weeks by crystal violet staining-based assay; format: functional, cell-based
Procedure, shortened: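 PANC-1 cells were seeded at 100 cells/well overnight, then exposed to graded compound concentrations for 14 days with medium changed every three days. Colonies were fixed in 10% ethanol for 10 min and stained with 0.5% crystal violet in 25% ethanol for 10 min. Plates were dried and scanned.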

HCT-116 = assay: Antiproliferative activity against p53-deficient human HCT116 cells after 48 hrs by MTT assay; format: functional, cell-based; details: HCT-116, 48 h
Procedure, shortened: (§1)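 Cells were seeded at 5×10^5 cells/mL overnight and exposed to graded compound concentrations for 48 h. MTT (5 mg/mL stock) was added for 4 h at 37 °C, and formazan was dissolved in DMSO. Absorbance was read at 570 nm. IC₅₀ was fitted from the curves; values are mean ± SD, n = 3.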

[2] = biological target: Hypoxia-inducible factor 1-alpha (Homo sapiens) (UniProt Q16665); assay: Inhibition of HIF-1alpha in human PANC1 cells assessed as downregulation of VEGF mRNA levels under hypoxia condition after 24 hrs by qRT-PCR method; format: cell-based
Procedure, shortened: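 PANC-1 cells were exposed to hypoxia (1% O₂, 94% N₂, 5% CO₂, 37 °C) for 24 h with compound treatment. VEGF mRNA was measured by real-time qRT-PCR.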

[3] = Intrinsic aqueous solubility of the compound; format: physicochemical; details: read-out: Intrinsic_solubility
Procedure, shortened: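 Intrinsic aqueous solubility and log D at pH 7.4 were measured on a pION Gemini Profiler.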

PANC-1 [4] = assay: Induction of apoptosis in human PANC1 cells assessed as dead cells at 2 uM after 24 hrs by annexin V/propidium iodide staining-based flow cytometric method (reference value: 0.60%); format: functional
PANC-1 [5] = assay: Induction of apoptosis in human PANC1 cells assessed as late apoptotic cells at 0.1 uM after 24 hrs by annexin V/propidium iodide staining-based flow cytometric method (reference value: 2.65%); format: functional
PANC-1 [6] = assay: Induction of apoptosis in human PANC1 assessed as increase in cleaved caspase-3 levels at 0.1 to 1 uM after 24 hrs by Western blot method; format: functional, cell-based
Procedure, shortened: (§2)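 PANC-1 cells were treated with graded compound concentrations for 24 h, then lysed. Proteins were separated by SDS-PAGE and blotted to PVDF. Blots were probed for PARP, cleaved PARP, caspase-3, cleaved caspase-3, caspase-9 and cleaved caspase-9, with GAPDH as loading control, and read by infrared imaging. Bands were quantified by densitometry as ratios normalized to GAPDH.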

PANC-1 [7] = assay: Induction of apoptosis in human PANC1 assessed as decrease in caspase-9 levels at 0.1 to 1 uM after 24 hrs by Western blot method; format: functional, cell-based; procedure, shortened: as §2
PANC-1 [8] = assay: Antitumor activity against human PANC1 cells xenografted in nude mouse assessed as inhibition of tumor weight at 15 mg/kg, ip administered every 2 days for 21 days relative to vehicle-treated control; format: functional; details: PANC-1, ip
Procedure, shortened: (§3)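 Female nude mice received 1×10^7 PANC-1 cells subcutaneously in the right flank. After 4 weeks, mice bearing tumors averaging 100 mm³ were randomized into five groups. Dosing was 15, 30 or 60 mg/kg i.p. every two days for 21 days. Tumor volume = width² × length/2; tumors were weighed at sacrifice, and body weight was monitored.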

MDA-MB-231 = assay: Antiproliferative activity against human MDA-MB-231 cells after 48 hrs by MTT assay; format: functional, cell-based; details: MDA-MB-231, 48 h; procedure, shortened: as §1
PANC-1 [9] = assay: Induction of apoptosis in human PANC1 cells assessed as viable cells at 0.1 uM after 24 hrs by annexin V/propidium iodide staining-based flow cytometric method (reference value: 89.5%); format: functional; details: PANC-1, 24 h, read-out: Activity
Mus musculus [10] = assay: Downregulation of CD31 expression in human PANC1 cells xenografted in nude mouse at 15 to 60 mg/kg, ip administered every 2 days for 21 days by immunohistochemical method; format: functional, organism-based
Procedure, shortened: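 Tumors came from the PANC-1 nude-mouse xenografts dosed at 15, 30 or 60 mg/kg i.p. every two days for 21 days. Tumor sections were stained immunohistochemically with antibodies against CD31, HIF-1α and VEGF.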

[11] = biological target: Hypoxia-inducible factor 1-alpha (Homo sapiens) (UniProt Q16665); assay: Inhibition of HIF-1alpha (unknown origin) expressed in HEK293 cells under hypoxia condition after 24 hrs by luciferase reporter gene assay; format: cell-based
Procedure, shortened: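 HEK293 cells were co-transfected with HRE-luciferase and pRL-SV40 plasmids for 6 h. Cells were then treated with compound under hypoxia (1% O₂, 94% N₂, 5% CO₂, 37 °C) for 24 h. Activity was read by dual-luciferase assay on a luminometer.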

PANC-1 [12] = assay: Induction of apoptosis in human PANC1 assessed as decrease in PARP levels at 0.1 to 1 uM after 24 hrs by Western blot method; format: functional, cell-based; procedure, shortened: as §2
PANC-1 [13] = assay: Antitumor activity against human PANC1 cells xenografted in nude mouse assessed as decrease in tumor volume at 15 to 60 mg/kg, ip administered every 2 days for 21 days; format: functional, organism-based; procedure, shortened: as §3
PANC-1 [14] = assay: Induction of apoptosis in human PANC1 cells assessed as late apoptotic cells at 2 uM after 24 hrs by annexin V/propidium iodide staining-based flow cytometric method (reference value: 2.65%); format: functional
[15] = Cmax in rat at 10 mg/kg, iv after 0.083 to 24 hrs by LC-MS/MS method; format: ADME, organism-based; set-up: dose 10 mg/kg, route intravenous; details: in vivo
HUVEC [16] = assay: Antimigratory activity against HUVEC at 1 uM by wound-healing assay; format: functional, cell-based; details: Homo sapiens, TDE = time-dependent effect
Procedure, shortened: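 HUVEC monolayers at 90% confluence were switched to serum-free medium and scratched with a pipette tip. Compound was added under hypoxia (1% O₂, 94% N₂, 5% CO₂, 37 °C) in the presence of PANC-1 conditioned medium. Wound closure was imaged by inverted-phase microscope at 12 h and 24 h.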

HUVEC [17] = assay: Antiangiogenic activity in HUVEC assessed as inhibition of tube formation under hypoxia condition at 0.625 to 2.5 uM after 6 hrs by inverted microscopic method; details: Homo sapiens
Mus musculus [18] = assay: Toxicity in nude mouse xenografted with human PANC1 cells assessed as effect on quality of life at 15 to 60 mg/kg, ip administered every 2 days for 21 days measured during compound dosing; format: organism-based; details: in vivo
Procedure, shortened: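 Female nude mice were implanted s.c. in the right flank with 1×10^7 PANC-1 cells. After 4 weeks, mice with tumours averaging 100 mm³ were randomized into five groups. They were dosed i.p. at 15, 30 or 60 mg/kg every two days for 21 days and monitored for toxicity, tumour growth and body weight.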

PANC-1 [19] = assay: Antiproliferative activity against human PANC1 cells after 48 hrs by MTT assay; format: functional, cell-based; details: PANC-1, 48 h; procedure, shortened: as §1
PANC-1 [20] = assay: Induction of apoptosis in human PANC1 cells assessed as early apoptotic cells at 1 uM after 24 hrs by annexin V/propidium iodide staining-based flow cytometric method (reference value: 7.25%); format: functional
PANC-1 [21] = assay: Induction of apoptosis in human PANC1 cells assessed as early apoptotic cells at 0.1 uM after 24 hrs by annexin V/propidium iodide staining-based flow cytometric method (reference value: 7.25%); format: functional
PANC-1 [22] = assay: Induction of apoptosis in human PANC1 cells assessed as dead cells at 0.1 uM after 24 hrs by annexin V/propidium iodide staining-based flow cytometric method (reference value: 0.60%); format: functional
PANC-1 [23] = assay: Induction of apoptosis in human PANC1 assessed as decrease in caspase-3 levels at 0.1 to 1 uM after 24 hrs by Western blot method; format: functional, cell-based; procedure, shortened: as §2

Hypoxia-inducible factor 1-alpha (Homo sapiens), sequence (Q16665 whole entry, looked up): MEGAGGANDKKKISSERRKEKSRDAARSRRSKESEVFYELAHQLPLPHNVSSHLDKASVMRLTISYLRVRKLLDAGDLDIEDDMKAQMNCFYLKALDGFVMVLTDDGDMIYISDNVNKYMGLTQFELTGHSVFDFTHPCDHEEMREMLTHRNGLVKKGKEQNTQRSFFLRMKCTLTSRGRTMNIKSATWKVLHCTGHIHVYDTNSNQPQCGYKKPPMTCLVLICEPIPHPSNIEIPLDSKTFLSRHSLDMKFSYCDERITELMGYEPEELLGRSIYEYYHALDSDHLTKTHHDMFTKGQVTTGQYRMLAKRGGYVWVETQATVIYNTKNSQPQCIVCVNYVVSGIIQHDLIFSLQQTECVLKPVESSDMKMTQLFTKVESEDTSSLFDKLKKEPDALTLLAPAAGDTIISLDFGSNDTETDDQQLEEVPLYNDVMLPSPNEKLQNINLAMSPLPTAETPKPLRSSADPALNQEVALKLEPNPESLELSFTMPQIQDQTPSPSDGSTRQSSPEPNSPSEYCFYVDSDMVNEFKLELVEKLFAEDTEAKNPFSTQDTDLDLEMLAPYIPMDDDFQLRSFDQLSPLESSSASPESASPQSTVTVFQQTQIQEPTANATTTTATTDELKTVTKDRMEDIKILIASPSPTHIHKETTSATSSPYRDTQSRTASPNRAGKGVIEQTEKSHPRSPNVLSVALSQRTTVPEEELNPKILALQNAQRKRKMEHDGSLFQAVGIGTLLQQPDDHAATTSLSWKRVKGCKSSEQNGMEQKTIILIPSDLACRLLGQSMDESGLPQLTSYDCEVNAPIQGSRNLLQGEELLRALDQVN

**Q.** Which Activity (PANC-1 [1]) does the source give for `Cc1c(C(=O)NC2CCN(C)CC2)oc2ccc(N(Cc3ccc(Br)cc3)S(=O)(=O)c3ccc(Br)cc3)cc12` here?
**A.** Its Activity is “Dose-dependent effect”.

**Q.** What about the IC50 (HCT-116) of the same compound?
**A.** The IC50 was 1610 nM.

**Q.** What about the inhibition [2] of the same compound?
**A.** Its inhibition is “Dose-dependent effect”.

**Q.** What about the solubility [3] of the same compound?
**A.** The solubility was 30.2 µg/mL (≈ 44.7 µM).

**Q.** What about the Activity (PANC-1 [4]) of the same compound?
**A.** Its Activity is 0.45%.

**Q.** What about the Activity (PANC-1 [5]) of the same compound?
**A.** The Activity was 9.3%.

**Q.** And the Activity (PANC-1 [6])?
**A.** Its Activity is “Active”.

**Q.** What about the Activity (PANC-1 [7]) of the same compound?
**A.** Its Activity is “Active”.

**Q.** What about the inhibition in vivo at 15 mg/kg (PANC-1 [8]) of the same compound?
**A.** Its inhibition in vivo at 15 mg/kg is 39%.

**Q.** And the IC50 (MDA-MB-231)?
**A.** The IC50 was 1900 nM.

**Q.** What about the viability at 0.1 µM (PANC-1 [9]) of the same compound?
**A.** Its viability at 0.1 µM is 85.5%.

**Q.** What about the Activity (Mus musculus [10]) of the same compound?
**A.** Its Activity is “Active”.

**Q.** And the inhibition [11]?
**A.** Its inhibition is “Dose-dependent effect”.

**Q.** And the Activity (PANC-1 [12])?
**A.** The Activity was “Active”.

**Q.** And the Activity (PANC-1 [13])?
**A.** Its Activity is “Active”.

**Q.** What about the Activity (PANC-1 [14]) of the same compound?
**A.** Its Activity is 51.15%.

**Q.** And the Cmax [15]?
**A.** The Cmax was 3100 ng/mL.

**Q.** And the inhibition (HUVEC [16])?
**A.** The inhibition was “Tde”.

**Q.** What about the inhibition (HUVEC [17]) of the same compound?
**A.** The inhibition was “Active”.

**Q.** What about the Activity (Mus musculus [18]) of the same compound?
**A.** Its Activity is “Non-Toxic”.

**Q.** What about the IC50 (PANC-1 [19]) of the same compound?
**A.** Its IC50 is 1070 nM.

**Q.** What about the Activity (PANC-1 [20]) of the same compound?
**A.** The Activity was 3.55%.

**Q.** And the Activity (PANC-1 [21])?
**A.** Its Activity is 4.45%.

**Q.** What about the Activity (PANC-1 [22]) of the same compound?
**A.** The Activity was 0.8%.

**Q.** And the Activity (PANC-1 [23])?
**A.** Its Activity is “Active”.

Source: ChEMBL document CHEMBL4130343, “Design, synthesis, and evaluation of benzofuran derivatives as novel anti-pancreatic carcinoma agents via interfering the hypoxia environment by targeting HIF-1α pathway” (Eur J Med Chem, 2017)
